Source: ChEMBL document CHEMBL3286113, “New potent antibacterial oxazolidinone (MRX-I) with an improved class safety profile” (J Med Chem, 2014)
In brackets after ≈: the same amount, converted by molar mass.

What was measured:
[1] = Elimination half life in fasted human at 300 mg, po administered as single dose; type: ADME, organism-based; details: in vivo, read-out: beta t1/2 (converted)
Summary of the method: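 Healthy volunteers (12; six of each sex) in a three-period Latin-square crossover. Each received single oral doses of 300, 600 and 900 mg under fasting conditions, with a 1-week washout between doses. Parameters from a noncompartmental model.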

Homo sapiens [2] = experiment: Toxicity in human assessed as change in reticulocyte count at 600 to 800 mg, po administered as single dose with meal on day 1 and day 15 followed by bid with meal on day 2 to day 14 measured during compound treatment; type: organism-based; details: in vivo
Homo sapiens [3] = experiment: Toxicity in human assessed as change in RBC count at 600 to 800 mg, po administered as single dose with meal on day 1 and day 15 followed by bid with meal on day 2 to day 14 measured during compound treatment; type: organism-based; details: in vivo
Rattus norvegicus [4] = species on record: Rattus norvegicus; experiment: Drug uptake in rat measured over 7 days; type: ADME, organism-based; details: in vivo, 168 h
Homo sapiens [5] = experiment: Drug uptake in human at 600 to 800 mg, po administered as single dose with meal measured on day 1 and day 15; type: ADME, organism-based; details: in vivo
Summary of the method: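 Randomized, double-blind, placebo-controlled multiple-dose study in 32 healthy subjects, half male and half female. Each dose was taken with a meal, at 600 or 800 mg, 28 doses over 15 days. A single dose on days 1 and 15 gave full PK; BID (Q12h) dosing ran on days 2–14.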

Rattus norvegicus [6] = experiment: Toxicity in female rat assessed as effect on hemoglobin level at 20 mg/kg/day, po bid administered for 4 weeks (reference value: 141.8 g/L); type: organism-based; design: route oral; details: in vivo, 672 h
Rattus norvegicus [7] = experiment: Toxicity in female rat assessed as effect on mean corpuscular hemoglobin level at 20 mg/kg/day, po bid administered for 4 weeks (reference value: 19.5 pg); type: organism-based; design: route oral; details: in vivo, 672 h
Rattus norvegicus [8] = experiment: Toxicity in female rat assessed as effect on neutrophil count at 20 mg/kg/day, po bid administered for 4 weeks (reference value: 22.4%); type: organism-based; design: route oral; details: in vivo, 672 h
Rattus norvegicus [9] = experiment: Toxicity in female rat assessed as effect on hematocrit level at 100 mg/kg/day, po bid administered for 4 weeks (reference value: 39.08%); type: organism-based; design: route oral; details: in vivo, 672 h
Rattus norvegicus [10] = experiment: Toxicity in female rat assessed as effect on neutrophil count at 200 to 300 mg/kg/day, po bid administered for 4 weeks (reference value: 22.4%); type: organism-based; design: route oral; details: in vivo, 672 h
Rattus norvegicus [11] = experiment: Toxicity in female rat assessed as effect on lymphocyte count at 200 to 300 mg/kg/day, po bid administered for 4 weeks (reference value: 74.8%); type: organism-based; design: route oral; details: in vivo, 672 h
Rattus norvegicus [12] = experiment: Toxicity in female rat assessed as change in bone marrow at 200 to 300 mg/kg/day, po bid administered for 4 weeks; type: organism-based; design: route oral; details: in vivo, 672 h
Summary of the method: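 Rats given the drug orally twice daily for 4 weeks, 10 rats per gender per group. Doses were 20, 100 and 200/300 mg/kg/day, with the top dose raised from 200 to 300 on day 15. Linezolid comparator at 100 and 200 mg/kg/day. Followed by a 4-week recovery. Mortality, body weight, hematology and bone marrow examined. TK blood sampled on days 1, 14 and 28.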

Cytochrome P450 2E1 = Cytochrome P450 2E1 (Homo sapiens, UniProt P05181); experiment: Inhibition of CYP2E1 (unknown origin); type: ADME
Cytochrome P450 2D6 = Cytochrome P450 2D6 (Homo sapiens, UniProt P10635); experiment: Inhibition of CYP2D6 (unknown origin) at 1 to 200 uM; type: ADME
Staphylococcus aureus [13] = experiment: Antibacterial activity against Staphylococcus aureus in po dosed mouse septicemia model; type: functional
[14] = system: Staphylococcus haemolyticus; experiment: Antibacterial activity against Staphylococcus haemolyticus; type: functional
Staphylococcus = experiment: Antibacterial activity against beta-lactamase-negative Staphylococcus; type: functional
Enterococcus faecium = experiment: Bacteriostatic activity against vancomycin-sensitive Enterococcus faecium; type: functional
Streptococcus pneumoniae = experiment: Bactericidal activity against penicillin-sensitive Streptococcus pneumoniae; type: functional
Staphylococcus aureus [15] = experiment: Antibacterial activity against Staphylococcus aureus measured after 1 serial passage; type: functional
Staphylococcus aureus [16] = experiment: Antibacterial activity against Staphylococcus aureus measured after 2 serial passages; type: functional
Staphylococcus aureus [17] = experiment: Antibacterial activity against methicillin-sensitive Staphylococcus aureus ATCC 29213; type: functional
Staphylococcus aureus [18] = experiment: Antibacterial activity against methicillin-sensitive Staphylococcus aureus isolate 15; type: functional
Streptococcus pyogenes [19] = experiment: Antibacterial activity against Streptococcus pyogenes isolate 556; type: functional
Staphylococcus aureus [20] = experiment: Antibacterial activity against methicillin-sensitive Staphylococcus aureus ATCC 29213 in po dosed mouse systemic infection model; type: functional; details: ATCC 29213, po
Staphylococcus aureus [21] = experiment: Antibacterial activity against methicillin-resistant Staphylococcus aureus isolate 0605 in po dosed mouse systemic infection model; type: functional; details: isolate 0605, po
[22] = Toxicity in po dosed rat administered as bid for 4 weeks; type: organism-based; details: in vivo
Staphylococcus aureus [23] = experiment: Antibacterial activity against methicillin-sensitive Staphylococcus aureus isolate 15 in po dosed mouse systemic infection model; type: functional; details: isolate 15, po
Streptococcus pyogenes [24] = experiment: Antibacterial activity against Streptococcus pyogenes isolate 556 in po dosed mouse systemic infection model; type: functional; details: isolate 556, po
Staphylococcus aureus [25] = experiment: Antibacterial activity against methicillin-sensitive Staphylococcus aureus ATCC 29213 in mouse thigh infection model assessed as reduction of log10 CFU per thigh at 20 mg/kg, po; type: functional
Summary of the method: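 Mouse thigh infection with S. aureus ATCC29213 (MSSA), 10 animals per dosing group. Oral doses were 5, 10, 20, 40 and 80 mg/kg. The read-out was log CFU per thigh after treatment, and the reduction (ΔLogCFU/thigh) was reported.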

Staphylococcus aureus [26] = experiment: Antibacterial activity against methicillin-resistant Staphylococcus aureus isolate 0605 in mouse thigh infection model assessed as reduction of log10 CFU per thigh at 40 mg/kg, po; type: functional
[27] = Tmax in po dosed dog; type: ADME, organism-based, Canis lupus familiaris; details: in vivo
[28] = Half life in po dosed dog; type: ADME, organism-based, Canis lupus familiaris; details: in vivo
[29] = Oral bioavailability in mouse; type: ADME, organism-based; details: in vivo
[30] = Oral bioavailability in dog; type: ADME, organism-based, Canis lupus familiaris; details: in vivo
[31] = Cmax in male rat at 15 mg/kg, po; type: ADME, organism-based; design: dose 15 mg/kg, route oral; details: in vivo
[32] = Half life in female rat at 5 mg/kg, iv; type: ADME, organism-based; design: dose 5 mg/kg, route intravenous; details: in vivo
[33] = AUC (0 to t) in female rat at 5 mg/kg, po; type: ADME, organism-based; design: dose 5 mg/kg, route oral; details: plasma
Summary of the method: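 Rat PK by gender, with single oral doses of 5, 15 and 45 mg/kg and an iv dose of 5 mg/kg. Tmax, Cmax, T1/2 and AUC0−t were reported per gender.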

Rattus norvegicus [34] = experiment: Toxicity in rat assessed as mortality at 200 mg/kg, po bid administered for 4 weeks measured on day 14; type: organism-based; design: dose 200 mg/kg, route oral; details: in vivo, 672 h
Summary of the method: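 Rats, 10 per gender per group, given drug orally twice daily at 20, 100 and 200/300 mg/kg/day for 4 weeks, then a 4-week recovery period. The top dose of 200 mg/kg/day was raised to 300 mg/kg/day on day 15. The comparator was dosed the same way at 100 and 200 mg/kg/day. Monitoring covered mortality, body weight, hematology and bone marrow, with blood taken for TK on days 1, 14 and 28.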

L5178Y = experiment: Mutagenicity in mouse tk +/- L5178Y cells assessed as increase in gene mutation frequency at 62.5 to 1000 ug/mL in presence of S9 fraction

Chain of Cytochrome P450 2D6 (P10635 whole entry): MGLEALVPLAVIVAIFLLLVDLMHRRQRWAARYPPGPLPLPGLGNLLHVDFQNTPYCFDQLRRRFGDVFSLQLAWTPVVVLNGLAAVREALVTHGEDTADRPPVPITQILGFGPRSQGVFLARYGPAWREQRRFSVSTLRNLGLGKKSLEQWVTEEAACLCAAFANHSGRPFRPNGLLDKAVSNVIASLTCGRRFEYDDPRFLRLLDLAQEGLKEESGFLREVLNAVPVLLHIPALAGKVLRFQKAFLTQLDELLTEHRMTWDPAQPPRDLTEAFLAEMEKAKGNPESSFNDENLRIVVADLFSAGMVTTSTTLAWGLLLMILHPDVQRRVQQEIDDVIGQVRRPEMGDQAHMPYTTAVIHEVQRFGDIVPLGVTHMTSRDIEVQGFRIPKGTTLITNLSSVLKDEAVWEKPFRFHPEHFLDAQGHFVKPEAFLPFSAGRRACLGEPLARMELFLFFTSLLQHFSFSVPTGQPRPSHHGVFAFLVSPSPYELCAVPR
Chain of Cytochrome P450 2E1 (P05181 whole entry): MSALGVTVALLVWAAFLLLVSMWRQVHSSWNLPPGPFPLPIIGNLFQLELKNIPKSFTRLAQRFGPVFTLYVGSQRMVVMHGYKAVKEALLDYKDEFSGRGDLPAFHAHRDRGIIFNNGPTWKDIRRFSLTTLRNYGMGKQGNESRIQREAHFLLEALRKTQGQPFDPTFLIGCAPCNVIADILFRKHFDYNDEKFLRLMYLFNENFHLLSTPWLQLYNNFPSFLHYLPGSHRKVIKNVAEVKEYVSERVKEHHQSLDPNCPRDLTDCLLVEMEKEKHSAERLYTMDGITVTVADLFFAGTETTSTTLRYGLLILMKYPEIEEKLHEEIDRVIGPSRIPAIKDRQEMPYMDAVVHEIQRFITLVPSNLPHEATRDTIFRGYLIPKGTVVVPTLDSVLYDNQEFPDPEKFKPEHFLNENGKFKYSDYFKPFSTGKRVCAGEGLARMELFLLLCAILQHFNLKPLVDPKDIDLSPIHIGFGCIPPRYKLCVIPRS

## O=C1C=CN(c2c(F)cc(N3C[C@H](CNc4ccon4)OC3=O)c(F)c2F)CC1 [CONTEZOLID]
[1]
  half-life: 2.18 h
Homo sapiens [2]
  Activity: Non-toxic
Homo sapiens [3]
  Activity: Non-toxic
Rattus norvegicus [4]
  Drug uptake: Not Active
Homo sapiens [5]
  Drug uptake: Not Active
Rattus norvegicus [6]
  Activity: 137.8 g/L
Rattus norvegicus [7]
  Activity: 20.2 pg
Rattus norvegicus [8]
  Activity: 15.4%
Rattus norvegicus [9]
  Activity: 36.48%
Rattus norvegicus [10]
  Activity: 26.4%
Rattus norvegicus [11]
  Activity: 71.8%
Rattus norvegicus [12]
  Activity: Toxic
Cytochrome P450 2E1
  IC50: 9.6 µM
Cytochrome P450 2D6
  inhibition (INH): Not Active
Staphylococcus aureus [13]
  ED50: 7.9 mg/kg
[14]
  MIC50: 0.5 mg/L (≈ 1.22 µM)
  MIC90: 0.5 mg/L (≈ 1.22 µM)
Staphylococcus
  MIC50: 0.5 mg/L (≈ 1.22 µM)
  MIC90: 0.5 mg/L (≈ 1.22 µM)
Enterococcus faecium
  MIC50: 1 mg/L (≈ 2.45 µM)
  MIC90: 1 mg/L (≈ 2.45 µM)
Streptococcus pneumoniae
  MIC50: 0.5 mg/L (≈ 1.22 µM)
  MIC90: 0.5 mg/L (≈ 1.22 µM)
Staphylococcus aureus [15]
  MIC: 2 mg/L (≈ 4.9 µM)
Staphylococcus aureus [16]
  MIC: 2 mg/L (≈ 4.9 µM)
Staphylococcus aureus [17]
  MIC: 1 mg/L (≈ 2.45 µM)
Staphylococcus aureus [18]
  MIC: 2 mg/L (≈ 4.9 µM)
Streptococcus pyogenes [19]
  MIC: 1 mg/L (≈ 2.45 µM)
Staphylococcus aureus [20]
  ED50: 8 mg/kg
Staphylococcus aureus [21]
  ED50: 12 mg/kg
[22]
  NOAEL at 672 h: 100 mg/kg/day
Staphylococcus aureus [23]
  ED50: 5.7 mg/kg
Streptococcus pyogenes [24]
  ED50: 8.9 mg/kg
Staphylococcus aureus [25]
  deltalog10CFU: 3.33
Staphylococcus aureus [26]
  deltalog10CFU: 4.13
[27]
  Tmax: 0.5 h
[28]
  half-life: 3 h
[29]
  bioavailability: 69%
[30]
  bioavailability: 37%
[31]
  Cmax: 10.7 µg/mL
[32]
  half-life: 1.51 h
[33]
  AUC(0-t): 31.5 µg·h/mL
Rattus norvegicus [34]
  Activity: Toxic
L5178Y
  Activity: Non-toxic
